Data reported in ChEMBL document CHEMBL5058577, “EUbOPEN Chemogenomics Library 2 (Multiplex)” (2022).

Tested on: Fibroblast
Assay: Multiplex assay against human fibroblast
Assay type: toxicity, cell-based
Procedure, shortened: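 Live cells were stained at seeding with Hoechst33342, BioTracker Green Microtubule Cytoskeleton Dye, MitoTracker Red and Annexin V Alexa Fluor 680. Following compound addition, they were imaged on a CQ1 microscope at 37°C and 5% CO2 and gated by CellPathfinder machine learning into Hoechst high-intensity objects or normal cells, with normal cells split into healthy, pyknosed or fragmented nuclei and pyknosed cells into mitotic or apoptotic. Tubulin, mitochondrial-mass and membrane-permeability phenotypes are per cents of healthy-nucleus cells.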

[1] = 12 h, 1 µM, compound concentration 1 uM, replicate 1
[2] = 12 h, 1 µM, compound concentration 1 uM, replicate 2
[3] = 12 h, 10 µM, compound concentration 10 uM, replicate 1
[4] = 12 h, 10 µM, compound concentration 10 uM, replicate 2
[5] = 24 h, 1 µM, compound concentration 1 uM, replicate 1
[6] = 24 h, 1 µM, compound concentration 1 uM, replicate 2
[7] = 24 h, 10 µM, compound concentration 10 uM, replicate 1
[8] = 24 h, 10 µM, compound concentration 10 uM, replicate 2
[9] = 48 h, 1 µM, compound concentration 1 uM, replicate 1
[10] = 48 h, 1 µM, compound concentration 1 uM, replicate 2
[11] = 48 h, 10 µM, compound concentration 10 uM, replicate 1
[12] = 48 h, 10 µM, compound concentration 10 uM, replicate 2

For `COc1cc(C(=O)N2CC[C@@H](O)[C@@H](N)C2)cc2nc(-c3cc4ccccc4n3CC3CC3)n(C)c12.Cl`, the “Population Apoptotic (%)” value [1] was 21%, the “Population Fragmented Nuclei (%)” value [1] was 25% and the “Population Healthy Nuclei (%)” value [1] was 62%. The “Population Hoechst High Intensity Objects (%)” value [1] was 2%, the “Population Membrane Permeable-Phenotype (%)” value [1] was 0% and the “Population Mitochondria Different-Phenotype (%)” value [1] was 4%. The “Population Mitotic Cells (%)” value [1] was 78%, the “Population Normal (%)” value [1] was 97% and the “Population Pyknosed Nuclei (%)” value [1] was 12%. The “Population Tubulin-Different-Phenotype (%)” value [1] was 55%, the “Total Cell Count” value [1] was 160 and the “Population Apoptotic (%)” value [2] was 48%. The “Population Fragmented Nuclei (%)” value [2] was 24%, the “Population Healthy Nuclei (%)” value [2] was 44% and the “Population Hoechst High Intensity Objects (%)” value [2] was 3%. The “Population Membrane Permeable-Phenotype (%)” value [2] was 10%, the “Population Mitochondria Different-Phenotype (%)” value [2] was 14% and the “Population Mitotic Cells (%)” value [2] was 51%. The “Population Normal (%)” value [2] was 96%, the “Population Pyknosed Nuclei (%)” value [2] was 31% and the “Population Tubulin-Different-Phenotype (%)” value [2] was 69%. For the same compound, the “Total Cell Count” value [2] was 130, the “Population Apoptotic (%)” value [3] was 60% and the “Population Fragmented Nuclei (%)” value [3] was 22%. The “Population Healthy Nuclei (%)” value [3] was 57%, the “Population Hoechst High Intensity Objects (%)” value [3] was 6% and the “Population Membrane Permeable-Phenotype (%)” value [3] was 0%. For the same compound, the “Population Mitochondria Different-Phenotype (%)” value [3] was 34%, the “Population Mitotic Cells (%)” value [3] was 40% and the “Population Normal (%)” value [3] was 93%. The “Population Pyknosed Nuclei (%)” value [3] was 19%, the “Population Tubulin-Different-Phenotype (%)” value [3] was 97% and the “Total Cell Count” value [3] was 271. The “Population Apoptotic (%)” value [4] was 48%, the “Population Fragmented Nuclei (%)” value [4] was 30% and the “Population Healthy Nuclei (%)” value [4] was 44%. For the same compound, the “Population Hoechst High Intensity Objects (%)” value [4] was 10%, the “Population Membrane Permeable-Phenotype (%)” value [4] was 2% and the “Population Mitochondria Different-Phenotype (%)” value [4] was 25%. The “Population Mitotic Cells (%)” value [4] was 51%, the “Population Normal (%)” value [4] was 89% and the “Population Pyknosed Nuclei (%)” value [4] was 25%. For the same compound, the “Population Tubulin-Different-Phenotype (%)” value [4] was 92%, the “Total Cell Count” value [4] was 179 and the “Population Apoptotic (%)” value [5] was 55%. The “Population Fragmented Nuclei (%)” value [5] was 24%, the “Population Healthy Nuclei (%)” value [5] was 62% and the “Population Hoechst High Intensity Objects (%)” value [5] was 3%. For the same compound, the “Population Membrane Permeable-Phenotype (%)” value [5] was 0%, the “Population Mitochondria Different-Phenotype (%)” value [5] was 5% and the “Population Mitotic Cells (%)” value [5] was 45%. For the same compound, the “Population Normal (%)” value [5] was 96%, the “Population Pyknosed Nuclei (%)” value [5] was 13% and the “Population Tubulin-Different-Phenotype (%)” value [5] was 51%. For the same compound, the “Total Cell Count” value [5] was 158, the “Population Apoptotic (%)” value [6] was 60% and the “Population Fragmented Nuclei (%)” value [6] was 31%. For the same compound, the “Population Healthy Nuclei (%)” value [6] was 36%, the “Population Hoechst High Intensity Objects (%)” value [6] was 4% and the “Population Membrane Permeable-Phenotype (%)” value [6] was 4%. For the same compound, the “Population Mitochondria Different-Phenotype (%)” value [6] was 20%, the “Population Mitotic Cells (%)” value [6] was 39% and the “Population Normal (%)” value [6] was 95%. The “Population Pyknosed Nuclei (%)” value [6] was 31%, the “Population Tubulin-Different-Phenotype (%)” value [6] was 79% and the “Total Cell Count” value [6] was 125. For the same compound, the “Population Apoptotic (%)” value [7] was 73%, the “Population Fragmented Nuclei (%)” value [7] was 15% and the “Population Healthy Nuclei (%)” value [7] was 68%. The “Population Hoechst High Intensity Objects (%)” value [7] was 7%, the “Population Membrane Permeable-Phenotype (%)” value [7] was 0% and the “Population Mitochondria Different-Phenotype (%)” value [7] was 55%. The “Population Mitotic Cells (%)” value [7] was 26%, the “Population Normal (%)” value [7] was 92% and the “Population Pyknosed Nuclei (%)” value [7] was 16%. For the same compound, the “Population Tubulin-Different-Phenotype (%)” value [7] was 94%, the “Total Cell Count” value [7] was 274 and the “Population Apoptotic (%)” value [8] was 62%. The “Population Fragmented Nuclei (%)” value [8] was 27%, the “Population Healthy Nuclei (%)” value [8] was 54% and the “Population Hoechst High Intensity Objects (%)” value [8] was 5%. The “Population Membrane Permeable-Phenotype (%)” value [8] was 3%, the “Population Mitochondria Different-Phenotype (%)” value [8] was 41% and the “Population Mitotic Cells (%)” value [8] was 37%. For the same compound, the “Population Normal (%)” value [8] was 94%, the “Population Pyknosed Nuclei (%)” value [8] was 17% and the “Population Tubulin-Different-Phenotype (%)” value [8] was 92%. For the same compound, the “Total Cell Count” value [8] was 174, the “Population Apoptotic (%)” value [9] was 80% and the “Population Fragmented Nuclei (%)” value [9] was 22%. For the same compound, the “Population Healthy Nuclei (%)” value [9] was 67%, the “Population Hoechst High Intensity Objects (%)” value [9] was 6% and the “Population Membrane Permeable-Phenotype (%)” value [9] was 0%. The “Population Mitochondria Different-Phenotype (%)” value [9] was 8%, the “Population Mitotic Cells (%)” value [9] was 20% and the “Population Normal (%)” value [9] was 93%. The “Population Pyknosed Nuclei (%)” value [9] was 10%, the “Population Tubulin-Different-Phenotype (%)” value [9] was 44% and the “Total Cell Count” value [9] was 161. The “Population Apoptotic (%)” value [10] was 64%, the “Population Fragmented Nuclei (%)” value [10] was 38% and the “Population Healthy Nuclei (%)” value [10] was 41%. The “Population Hoechst High Intensity Objects (%)” value [10] was 1%, the “Population Membrane Permeable-Phenotype (%)” value [10] was 3% and the “Population Mitochondria Different-Phenotype (%)” value [10] was 16%. For the same compound, the “Population Mitotic Cells (%)” value [10] was 35%, the “Population Normal (%)” value [10] was 98% and the “Population Pyknosed Nuclei (%)” value [10] was 20%. The “Population Tubulin-Different-Phenotype (%)” value [10] was 80%, the “Total Cell Count” value [10] was 153 and the “Population Apoptotic (%)” value [11] was 86%. The “Population Fragmented Nuclei (%)” value [11] was 20%, the “Population Healthy Nuclei (%)” value [11] was 64% and the “Population Hoechst High Intensity Objects (%)” value [11] was 8%. The “Population Membrane Permeable-Phenotype (%)” value [11] was 0%, the “Population Mitochondria Different-Phenotype (%)” value [11] was 62% and the “Population Mitotic Cells (%)” value [11] was 13%. The “Population Normal (%)” value [11] was 91%, the “Population Pyknosed Nuclei (%)” value [11] was 15% and the “Population Tubulin-Different-Phenotype (%)” value [11] was 94%. For the same compound, the “Total Cell Count” value [11] was 256, the “Population Fragmented Nuclei (%)” value [12] was 32% and the “Population Healthy Nuclei (%)” value [12] was 55%. For the same compound, the “Population Hoechst High Intensity Objects (%)” value [12] was 4%, the “Population Mitochondria Different-Phenotype (%)” value [12] was 36% and the “Population Normal (%)” value [12] was 95%. For the same compound, the “Population Pyknosed Nuclei (%)” value [12] was 11% and the “Total Cell Count” value [12] was 193.
